Ecoli WT expand = blocks growth of wild type E. coli BW25113; OD600 absorbance; growth inhibition, % at 100 µM; actives 0.15% (n = 98,000); AID 710;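 active = growth inhibition above about 50% at one test dose, limit read from the data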;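 note: growth measured after 20 h incubation at 37 °C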
Lung fibro prol = blocks proliferation of human lung fibroblasts; AID 719; viability, % at 10 µM; LL 47 human lung fibroblast viability, ATP luminescence; stronger effect = lower value; actives 1.1% (n = 85,000);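 active = viability at or below 50% in the single dose screen; inactive = viability above 50%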;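 note: compound exposure lasted 72 h before the ATP readout; 100% = median luminescence of untreated cell-only wells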
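Test system: LL 47 human lung fibroblasts / Incubation: 72 h compound exposure at 37 °C after overnight plating / Technique: luminescent ATP detection, CellTiter-Glo / Compound dosing: 0.1% DMSO in all compound wells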
Jurkat viability = cytotoxic compounds reducing Jurkat cell viability; inhibition, % at 4 µM; actives 1.2% (n = 56,000); Jurkat E6.1 viability, ATP luminescence, 48 h;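 active = inhibition above the mean inhibition of all tested compounds plus 3 SD, cut at about 28% in these data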
H69AR growth 86K = blocks growth of human H69AR lung tumor cells; H69AR lung tumor viability, ATP luminescence, 72 h; stronger effect = lower value; viability, % at 10 µM; actives 6% (n = 85,000);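 active = viability at or below 40%; inactive = viability above 40%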;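 note: multidrug resistant small cell line overexpressing MRP-1 efflux transporter; 100% = mean luminescence of untreated control wells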
tolC growth inh = growth inhibitors of E. coli BW25113 tolC mutant; actives 2.2% (n = 65,000); OD615; AID 573; growth inhibition, % at 10 µM (by protocol);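 active = growth inhibition at or above a cutoff equal to the mean over every tested compound plus 3 SD, cut at about 60% in these data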;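 note: growth measured after 20 h incubation at 37 °C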
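signal = optical density read at 615 nm | test system = E. coli ΔtolC::kan strain BW25113 | timing = 20 h compound exposure of bacteria at 37 °C | buffer or medium = LB medium plus 50 µg/mL kanamycin | compound dosing = 10 µM final, single dose | evaluation = % inhibition of E. coli growth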
HUVEC prolif 384 = human endothelial cell proliferation inhibition; HUVEC proliferation, CellTiter-Glo luminescence, 72 h; stronger effect = lower value; AID 648; viability, % at 10 µM (by protocol); actives 1.1% (n = 86,000);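 active = viability at or below 30%; inactive = viability above 30%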;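 note: 100% = median luminescence of DMSO-only cell control wells on each plate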
Numbers without * were called inactive; . = not tested or not shown. Most compounds without a hit are left out; they make up all but 6.4% or so of the library.

SMILES	Ecoli WT expand	Lung fibro prol	Jurkat viability	H69AR growth 86K	tolC growth inh	HUVEC prolif 384
C=C(C)COc1ccc(-c2[nH]ncc2-c2ccc(OC)c(OC)c2)c(O)c1	2	46*	65*	.	91*	45
COc1ccc2[nH]c(=O)c(CN(Cc3cccs3)S(=O)(=O)c3cccc4nsnc34)cc2c1	-6	83	-3	3.0*	31	74
N/C(Cc1ccc(Cl)c(Cl)c1)=N\OC(=O)c1cccs1	39	.	.	.	.	.
COc1ccc(-c2cc(C(F)(F)F)nc(SCCC(=O)N3CCOCC3)n2)cc1	-4	.	1	39*	7	104
CCOC(=O)C1=C(C)NC(=O)NC1c1ccc2c(c1)OCCO2 (centres undefined)	-1	101	4	84	7	96
Clc1ccc(CCNc2ncnc3nc[nH]c23)cc1	13	.	35*	.	11	.
COc1ccccc1N1CCN(C(=O)c2oc3cc(C)cc(C)c3c2C)CC1	.	91	.	23*	.	80
COc1ccc(C(=O)/C=C/c2ccccc2F)c(OC(=O)c2ccc([N+](=O)[O-])cc2)c1	-13	.	.	.	.	.
O=C(CCS(=O)(=O)c1cccc2nonc12)N1CCCc2ccccc21	4	95	.	88	13	93
C#CCn1c(=NC(=O)c2ccc(Br)s2)sc2cccc(OC)c21	-5	38*	.	2.6*	.	55
CCOC(=O)N1CCN(C(=O)c2ccc(C)c(S(=O)(=O)Nc3ccccc3)c2)CC1	7	89	7	36*	-15	93
Cc1ncoc1C(=O)Nc1ccc(Oc2ccccc2)cc1	2	97	1	87	-2	92
Cc1nc(SCC(=O)Nc2ccc(F)cc2)c2oc3ccccc3c2n1	-5	89	-1	91	12	72
CC(Oc1ccc(Cl)cc1Cl)C(=O)Nc1cccnc1 (centres undefined)	.	101	.	95	.	93
Cc1ccc(NC(=O)CSc2nnc(-c3ccc(S(=O)(=O)N4CCCC4)cc3)o2)cc1C	0	92	-4	32*	0	53
COc1cc(-c2nc3cnccn3c2Nc2ccc(C(C)C)cc2)ccc1O	-18	46*	.	0.5*	.	3.2*
O=C(NCc1cccnc1)c1ccc2c(=O)n(CCCN3CCCC3=O)c(=S)[nH]c2c1	-5	.	-2	.	-13	.
COc1ccc(-c2cn3c(C)c(C(=O)Nc4ccncc4)sc3n2)cc1	-9	94	32	75	3	101
O=C1CC(N(C(=O)c2ccco2)c2cccc(Cl)c2)C(=O)N1c1cccc(Cl)c1 (centres undefined)	-7	105	.	105	.	107
COc1ccc(-c2nnc(NC(=O)c3ccc(S(=O)(=O)N4CCCc5ccccc54)cc3)o2)cc1	-7	63	-2	17*	15	3.0*
O=C(CSc1ccccn1)Nc1ccccc1F	.	.	.	.	4	.
Cc1ccccc1NS(=O)(=O)c1cc(C(=O)N2CCCC2)ccc1C	10	94	-1	86	-2	100
O=C(Nc1ccccc1C(=O)N/N=C/c1ccc(F)cc1)c1ccccc1Br	-6	.	.	.	.	.
N#CC1=C(N)N(c2ccccc2)C2=C(C(=O)CCC2)C1c1ccsc1 (centres undefined)	6	94	12	27*	12	94
CCOC(=O)Cc1c[nH]c2ccccc12	-3	84	.	90	-5	80
SMILES	Ecoli WT expand	Lung fibro prol	Jurkat viability	H69AR growth 86K	tolC growth inh	HUVEC prolif 384
Cc1cc(C)nc(-n2nc(C)cc2NC(=O)CN2CCC(C)CC2)n1	0	92	.	9.5*	12	112
O=c1c2ccccc2sc2nc(C3CCCCC3)n(Cc3ccco3)c(=O)c12	6	93	-10	78	52	85
Cc1nc(N2CCN(C(=O)c3ccc(Cl)cc3)CC2)c(C#N)c2c1COC(C)(C)C2	-8	95	.	37*	8	99
COC(=O)c1[nH]c2c(c1C)C(=O)CC(c1ccccc1)C2 (centres undefined)	-8	59	98*	19*	0	46
CCCc1nc2ccccc2c(=O)n1/N=C/c1c(C)[nH]n(-c2ccc(C)cc2)c1=O	4	88	20	27*	41	64
O=C(C(Cc1ccccc1)n1cccc1)N1CCN(c2ncccn2)CC1 (centres undefined)	-7	104	4	94	-4	107
N=c1c2c(ncn1CCN1CCOCC1)Oc1ccc3ccccc3c1C2c1ccccc1 (centres undefined)	-7	64	.	2.3*	.	6.1*
C=C1[C@@H](C)C2[C@H](Cc3ccccc3)NC(=O)[C@]23OC(=O)CC[C@H](O)CCC[C@H](C)C/C=C/[C@H]3[C@@H]1O (some centres undefined)	.	25*	.	38*	14	15*
N#Cc1c(NCc2ccccc2)ccnc1NCc1cccnc1	4	92	69*	96	8	85
Cc1cccc(OCC(=O)Nc2cccc(-c3nnc(-c4ccccc4)o3)c2)c1C	-1	56	2	9.8*	0	50
Cc1cc2ncn(CC(O)COc3cccc(C(=O)O)c3)c2cc1C (centres undefined)	5	99	4	102	-19	109
CCc1ccc(/C(C)=N/Nc2cc(Cl)nc(C)n2)cc1	-1	.	.	.	.	.
CN(CC(=O)NCCN1CCN(Cc2ccccc2)CC1)S(=O)(=O)c1cccc2nsnc12	4	97	1	95	-20	97
O=C(NNC(=O)c1ccccc1O)c1ccc(Cl)cc1	-1	.	.	.	.	.
CCOC(=O)/C(=C\Nc1ccccc1C(F)(F)F)Sc1ncc(C(F)(F)F)cc1Cl	-3	104	.	100	.	138
O=C(NCCCN=C1NS(=O)(=O)c2ccccc21)c1ccc(S(=O)(=O)N2CCOCC2)cc1	8	96	.	103	.	91
O=c1oc2ccccc2c(Nc2ccc3ccccc3c2)c1[N+](=O)[O-]	-8	90	.	19*	.	59
O=C(Nc1ccc(N2CCCC2)cc1)C(Cl)c1ccccc1 (centres undefined)	2	92	.	22*	.	97
CC(CCc1ccccc1)C(=O)NO (centres undefined)	10	102	0	77	-6	97
CCCC1CCC(C2=N/C(=C\c3ccc(OC)c(OC)c3)C(=O)O2)CC1 (centres undefined)	-5	95	.	91	.	92
CCC(=O)N1CCc2cc(S(=O)(=O)NC(C(=O)NCc3ccccc3)C(C)C)ccc21 (centres undefined)	-4	98	1	86	22	110
COc1cccc(C(=O)NCCn2ccc3ccccc32)c1	5	98	1	100	12	96
CCN(C)c1ccc(/C=N\n2nnnc2N)cc1	-4	.	82*	.	-15	.
